Data as given in ChEMBL document CHEMBL1833955, “Optimization of (arylpiperazinylbutyl)oxindoles exhibiting selective 5-HT₇ receptor antagonist activity” (J Med Chem, 2011).

Columns and labels:
[1] = molecular target: T1, 5-hydroxytryptamine receptor 1A (Rattus norvegicus, UniProt P19327); experiment: Displacement of [3H]8-OH-DPAT from 5-HT1A receptor in rat frontal cortex membrane after 45 mins by scintillation counting; format: cell membranes
T1 sequence (P19327 whole entry): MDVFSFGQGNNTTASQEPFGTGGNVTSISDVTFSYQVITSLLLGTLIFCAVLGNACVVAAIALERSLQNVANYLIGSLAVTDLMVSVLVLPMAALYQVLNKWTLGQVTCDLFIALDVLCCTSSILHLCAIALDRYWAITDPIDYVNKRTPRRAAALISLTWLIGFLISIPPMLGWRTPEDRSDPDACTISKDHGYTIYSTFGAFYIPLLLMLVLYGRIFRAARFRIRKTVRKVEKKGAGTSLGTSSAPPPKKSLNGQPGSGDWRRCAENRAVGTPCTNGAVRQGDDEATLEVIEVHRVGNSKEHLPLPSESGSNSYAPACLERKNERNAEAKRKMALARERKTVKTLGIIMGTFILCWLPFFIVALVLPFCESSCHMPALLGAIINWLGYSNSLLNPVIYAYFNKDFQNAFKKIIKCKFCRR
Summary of the method: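 Membranes from adult rat frontal cortex, prepared in 50 mM Tris-HCl pH 7.7 with washes and a 37 °C preincubation. Incubation buffer: 6.66 mM CaCl2, 16.66 μM pargyline, 0.166% ascorbic acid. Ligand 1.5 nM [3H]8-OH-DPAT; 10 μM 5-HT defines nonspecific binding. 45 min at 25 °C, GF/B filtration, scintillation counting. Triplicates; Ki from two nine-point curves, single-site fit.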

[2] = molecular target: 5-hydroxytryptamine receptor 7 (Homo sapiens, UniProt P34969); experiment: Displacement of [3H]CT from human 5-HT7 receptor expressed in CHO cells by scintillation spectrometry; format: cell-based
Sequence of 5-hydroxytryptamine receptor 7 (P34969 whole entry): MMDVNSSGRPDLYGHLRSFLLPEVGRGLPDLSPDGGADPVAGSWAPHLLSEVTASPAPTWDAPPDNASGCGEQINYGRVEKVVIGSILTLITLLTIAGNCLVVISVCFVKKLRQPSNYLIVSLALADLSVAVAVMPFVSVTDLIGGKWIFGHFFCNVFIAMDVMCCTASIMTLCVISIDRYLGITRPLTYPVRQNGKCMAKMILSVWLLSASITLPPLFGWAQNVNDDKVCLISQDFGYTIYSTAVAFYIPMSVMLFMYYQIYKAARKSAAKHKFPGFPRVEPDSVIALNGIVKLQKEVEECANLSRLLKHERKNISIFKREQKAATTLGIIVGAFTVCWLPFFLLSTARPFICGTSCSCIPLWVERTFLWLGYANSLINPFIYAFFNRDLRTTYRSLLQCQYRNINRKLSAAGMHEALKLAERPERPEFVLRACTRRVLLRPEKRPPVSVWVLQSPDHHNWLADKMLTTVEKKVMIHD
Summary of the method: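 Cloned human 5-HT7 receptor from CHO cells, run under the supplier's recommended conditions with [3H]CT. Nonspecific binding with 25 μM clozapine. Ended by GF/C filtration, then scintillation counting. Ki taken from two nine-concentration displacement curves run in triplicate, single-site fit.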

[3] = molecular target: T2, Adrenergic receptor alpha-1 (Rattus norvegicus, UniProt P15823+P23944+P43140); experiment: Displacement of [3H]prazosin from alpha1-adrenergic receptor in rat frontal cortex membrane after 45 mins by scintillation spectrometry; format: cell membranes
T2 sequence (P15823 whole entry): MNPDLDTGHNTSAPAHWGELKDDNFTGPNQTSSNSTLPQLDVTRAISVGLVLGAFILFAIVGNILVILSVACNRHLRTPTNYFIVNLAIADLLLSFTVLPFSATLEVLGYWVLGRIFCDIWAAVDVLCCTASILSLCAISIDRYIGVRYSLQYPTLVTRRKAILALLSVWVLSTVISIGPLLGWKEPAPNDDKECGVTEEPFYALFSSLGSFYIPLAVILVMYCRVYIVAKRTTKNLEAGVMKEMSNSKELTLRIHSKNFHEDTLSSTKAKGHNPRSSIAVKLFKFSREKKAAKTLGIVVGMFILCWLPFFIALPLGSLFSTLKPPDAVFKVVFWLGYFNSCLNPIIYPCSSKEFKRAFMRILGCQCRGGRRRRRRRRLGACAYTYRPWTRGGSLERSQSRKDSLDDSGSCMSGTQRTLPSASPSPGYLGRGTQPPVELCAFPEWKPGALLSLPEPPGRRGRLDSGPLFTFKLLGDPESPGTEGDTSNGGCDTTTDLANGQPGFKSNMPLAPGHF
T2 sequence (P23944 whole entry): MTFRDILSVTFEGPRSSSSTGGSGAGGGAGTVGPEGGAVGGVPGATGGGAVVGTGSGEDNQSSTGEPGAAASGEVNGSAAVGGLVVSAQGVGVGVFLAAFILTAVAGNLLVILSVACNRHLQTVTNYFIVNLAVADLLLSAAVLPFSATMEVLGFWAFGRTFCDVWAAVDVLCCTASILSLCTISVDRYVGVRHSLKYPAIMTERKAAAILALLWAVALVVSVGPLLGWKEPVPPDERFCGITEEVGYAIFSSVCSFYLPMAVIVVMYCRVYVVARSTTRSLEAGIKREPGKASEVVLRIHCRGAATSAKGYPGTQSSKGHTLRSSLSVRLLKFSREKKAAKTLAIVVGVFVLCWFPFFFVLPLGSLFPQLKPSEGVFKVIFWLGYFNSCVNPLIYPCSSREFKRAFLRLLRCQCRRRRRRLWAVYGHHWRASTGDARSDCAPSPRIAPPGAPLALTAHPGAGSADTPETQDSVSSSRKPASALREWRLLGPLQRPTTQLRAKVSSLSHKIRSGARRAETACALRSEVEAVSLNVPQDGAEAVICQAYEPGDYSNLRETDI
T2 sequence (P43140 whole entry): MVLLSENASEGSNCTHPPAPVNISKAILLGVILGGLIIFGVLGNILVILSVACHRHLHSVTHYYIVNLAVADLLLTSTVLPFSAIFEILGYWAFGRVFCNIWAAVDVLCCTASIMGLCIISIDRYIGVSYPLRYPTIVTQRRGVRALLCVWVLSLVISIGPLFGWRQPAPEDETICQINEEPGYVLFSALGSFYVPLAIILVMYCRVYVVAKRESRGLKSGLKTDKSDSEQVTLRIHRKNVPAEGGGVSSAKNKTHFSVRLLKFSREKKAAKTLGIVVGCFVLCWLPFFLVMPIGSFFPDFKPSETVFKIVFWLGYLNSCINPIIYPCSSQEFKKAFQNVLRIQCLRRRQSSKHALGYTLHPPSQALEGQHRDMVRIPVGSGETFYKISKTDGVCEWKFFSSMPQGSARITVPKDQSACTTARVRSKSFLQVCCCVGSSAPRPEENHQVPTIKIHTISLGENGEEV
Summary of the method: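 Rat frontal cortex tissue frozen on dry ice, homogenised in 50 mM Tris-HCl pH 7.7 and washed by centrifugation. [3H]prazosin at 0.6 nM; 10 μM prazosin defines nonspecific binding. 45 min at 25 °C, GF/B filtration, scintillation counting. Triplicates; Ki from two nine-concentration curves fitted to a single-site model.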

[4] = Metabolic stability in human liver microsomes after 60 mins by HPLC-MS/MS analysis; format: ADME, Microsome; settings: read-out: Stability
Summary of the method: (§1)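 Test compound at 100 nM final incubated with rat or human liver microsomes (0.33 mg/mL) at 37 °C for 0, 5, 15, 30 and 60 min. Buffer Tris-HCl pH 7.4 with Mg2+ and BSA. Reaction started with NADPH and stopped with ice-cold MeOH. Parent compound measured by HPLC-MS/MS, positive-ion MRM.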

[5] = Selectivity ratio of Ki for 5-HT1A receptor in rat frontal cortex membrane to Ki for human 5-HT7 receptor; format: cell membranes
[6] = Selectivity ratio of Ki for alpha1-adrenergic receptor in rat frontal cortex membrane to Ki for human 5-HT7 receptor; format: cell membranes
[7] = molecular target: T3, 5-hydroxytryptamine receptor 1A (Rattus norvegicus) (UniProt P19327); experiment: Displacement of [3H]8-OH-DPAT from 5-HT1A receptor in rat frontal cortex membrane at 10^-7 M after 45 mins by scintillation counting; format: cell membranes
T3 sequence (whole entry): T1 sequence (P19327 whole entry)

[8] = Metabolic stability in rat liver microsomes after 60 mins by HPLC-MS/MS analysis; format: ADME, Microsome; settings: read-out: Stability; summary of the method: as §1
[9] = Drug level in NMRI mouse brain at 1 mg/kg, ip after 30 mins by HPLC/MS/MS analysis; format: ADME, organism-based; set-up: dose 1 mg/kg, route intraperitoneal; settings: read-out: Drug uptake
Summary of the method: (§2)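 Male NMRI mice, 25–30 g, given four compounds together ip as a cassette suspension in 0.4% methyl cellulose (n = 3/dose). After 30 min, vena cava blood and brain collected. Brain homogenised in 4 volumes of water; samples extracted with acetonitrile–water 3:1 and analysed by gradient HPLC-MS/MS against spiked calibrators. Brain/plasma given as percentage.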

[10] = Plasma concentration in NMRI mouse at 1 mg/kg, ip after 30 mins by HPLC-MS/MS analysis; format: ADME, organism-based; set-up: dose 1 mg/kg, route intraperitoneal; summary of the method: as §2
[11] = Plasma concentration in NMRI mouse at 10 mg/kg, ip after 30 mins by HPLC-MS/MS analysis; format: ADME, organism-based; set-up: dose 10 mg/kg, route intraperitoneal; summary of the method: as §2
Mus musculus = experiment: Anxiolytic activity in ip dosed NMRI mouse assessed as behavioral activity administered 30 mins prior to test measured up to 5 mins by light-dark test; format: functional; settings: read-out: MED
Summary of the method: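 Male NMRI mice, 25–33 g, housed in the dark, dosed ip 30 min before test. Each mouse placed in the centre of the lit side of an automated two-compartment chamber under a 2-lx light. Activity recorded for 5 min: time in each area, transitions, horizontal and vertical activity. Means ± SEM, one-way ANOVA with Duncan's test; MED reported.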

[12] = Plasma concentration in NMRI mouse at 3 mg/kg, ip after 30 mins by HPLC-MS/MS analysis; format: ADME, organism-based; set-up: dose 3 mg/kg, route intraperitoneal; summary of the method: as §2
[13] = Drug level in NMRI mouse brain at 10 mg/kg, ip after 30 mins by HPLC/MS/MS analysis; format: ADME, organism-based; set-up: dose 10 mg/kg, route intraperitoneal; settings: read-out: Drug uptake; summary of the method: as §2
[14] = Drug level in NMRI mouse brain at 3 mg/kg, ip after 30 mins by HPLC/MS/MS analysis; format: ADME, organism-based; set-up: dose 3 mg/kg, route intraperitoneal; settings: read-out: Drug uptake; summary of the method: as §2

| SMILES | Ki [1] | Ki [2] | Ki [3] | remaining at 1 h [4] | Ratio Ki [5] | Ratio Ki [6] | inhibition [7] | remaining at 1 h [8] | further results |
| --- | --- | --- | --- | --- | --- | --- | --- | --- | --- |
| CCC1(CCCCN2CCN(c3cccc(Cl)c3)CC2)C(=O)Nc2c1cc(Cl)c(F)c2Cl (stereo unspecified) | 680 nM | 72 nM | 97 nM |  |  |  |  |  |  |
| O=C1Nc2ccccc2C1CCCCN1CC=C(c2cccc(C(F)(F)F)c2)CC1 (stereo unspecified) | 19 nM | 11.1 nM | 310 nM |  |  |  |  |  |  |
| CCC1(CCCCN2CCN(c3cccc(Cl)c3)CC2)C(=O)Nc2cc(F)c(Cl)cc21 (stereo unspecified) |  |  | 117 nM | 46% | > 100 | 13 | 16% | 16% |  |
| CCC1(CCCCN2CCN(c3ccc(Cl)cc3Cl)CC2)C(=O)Nc2ccccc21 (stereo unspecified) |  | 139 nM | 380 nM | 28% |  | 3 | 11% | 17% |  |
| CCC1(CCCCN2CCN(c3ccccc3Cl)CC2)C(=O)Nc2ccccc21 (stereo unspecified) | 30 nM | 53 nM | 64 nM |  |  |  |  |  |  |
| CCC1(CCCCN2CCN(c3ccc(Cl)cc3)CC2)C(=O)Nc2ccc(F)cc21 (stereo unspecified) |  |  | 190 nM | 36% | > 100 | 68 | 9% | 17% | concentration at 0.5 h [9]: 51 nM; concentration at 0.5 h [10]: 44 nM; concentration at 0.5 h [11]: 271 nM; minimal effective dose (Mus musculus): > 10 mg/kg; concentration at 0.5 h [12]: 211 nM; concentration at 0.5 h [13]: 342 nM; concentration at 0.5 h [14]: 186 nM |

Now from value to compound, other results behind:

| Ki [1] | Ki [2] | Ki [3] | remaining at 1 h [4] | Ratio Ki [5] | Ratio Ki [6] | inhibition [7] | remaining at 1 h [8] | SMILES | further results |
| --- | --- | --- | --- | --- | --- | --- | --- | --- | --- |
| 36 nM | 5.1 nM |  |  |  |  |  |  | CCC1(CCCCN2CCN(c3cccc(C(F)(F)F)c3)CC2)C(=O)Nc2ccccc21 (stereo unspecified) |  |
| 55 nM | 4 nM | 150 nM |  |  |  |  |  | CCC1(CCCCN2CCN(c3ccccn3)CC2)C(=O)Nc2ccccc21 (stereo unspecified) |  |
|  | 40 nM | 116 nM | 44% | > 100 | 3 | 0% | 28% | O=C1Nc2ccc(F)cc2C1CCCCN1CCN(c2ccc(Cl)cc2)CC1 (stereo unspecified) |  |
|  | 25 nM | 55 nM |  |  |  | 6% |  | O=C1Nc2cc(F)ccc2C1CCCCN1CCN(c2ccc(Cl)cc2)CC1 (stereo unspecified) |  |
|  | 6.9 nM | 29 nM |  |  |  | 11% |  | CCC1(CCCCN2CCC(c3ccc(F)cc3)CC2)C(=O)Nc2ccccc21 (stereo unspecified) |  |
|  | 7 nM | 42 nM | 52% | 257 | 6 |  | 10% | O=C1Nc2ccccc2C1CCCCN1CCN(c2ccc(Cl)cc2)CC1 (stereo unspecified) |  |
|  | 5 nM | 14 nM |  |  |  | 10% |  | O=C1Nc2ccccc2C1CCCCN1CCN(c2ccc(F)cc2)CC1 (stereo unspecified) |  |
